According to ChEMBL document CHEMBL1133698, “Novel ligands lacking a positive charge for the delta- and mu-opioid receptors” (J Med Chem, 2000):
Where a SMILES comes first, the peptide text is derived from it. Bridges are numbered along the chain shown (N, C = ends). [ ]: non-standard residue; d: D form. 2Nal = N[C@@H](Cc1ccc2ccccc2c1)C(=O)O; Dmt = Cc1cc(O)cc(C)c1C[C@H](N)C(=O)O; dOrn = NCCC[C@@H](N)C(=O)O

Tests used:
[1] = species: Mus musculus; experiment: Antagonist activity was determined against the selective delta -agonist DPDPE in the MVD (mouse vas deferens) assay; format: functional
Summary of the method: (§1)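 Mouse vas deferens, electrically evoked contractions. DPDPE IC50 measured with and without a fixed antagonist concentration (50 to 4000 nM). Ke = a/(DR − 1), where DR is the ratio of agonist IC50 values. Mean of three to six determinations ± SEM.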

[2] = target: Mu-type opioid receptor (Rattus norvegicus, UniProt P33535); experiment: Binding affinity was determined by displacement of [3H]- DAMGO at Opioid receptor mu 1 in rat brain membrane homogenates; format: cell membranes
Mu-type opioid receptor, sequence (P33535 whole entry, looked up): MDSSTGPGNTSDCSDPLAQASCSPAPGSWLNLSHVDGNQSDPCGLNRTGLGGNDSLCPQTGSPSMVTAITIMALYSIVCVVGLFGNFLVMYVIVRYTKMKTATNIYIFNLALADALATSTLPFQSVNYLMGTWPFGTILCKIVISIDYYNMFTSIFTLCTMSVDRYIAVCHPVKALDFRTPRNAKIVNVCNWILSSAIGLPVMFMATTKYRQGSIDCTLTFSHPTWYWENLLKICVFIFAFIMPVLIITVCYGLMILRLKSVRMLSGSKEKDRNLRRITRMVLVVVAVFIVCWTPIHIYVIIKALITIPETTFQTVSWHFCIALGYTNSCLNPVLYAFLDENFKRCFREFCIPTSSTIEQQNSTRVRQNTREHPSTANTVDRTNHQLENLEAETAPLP
Summary of the method: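 Rat brain membranes, [3H]DAMGO at 0.72 nM, 2 h at 25 °C. Enzyme inhibitor cocktail in buffer (bestatin 100 µM, captopril 1.0 µM, thiorphan 1.0 µM, Leu-Leu 100 µM). IC50 from log dose-displacement curves. Ki by Cheng-Prusoff using Kd 1.3 nM. Mean of three to six determinations ± SEM.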

[3] = target: Delta-type opioid receptor (Rattus norvegicus, UniProt P33533); experiment: Binding affinity was determined by displacement of [3H]- DSLET at Opioid receptor delta 1 in rat brain membrane homogenates; format: cell membranes
Delta-type opioid receptor, sequence (P33533 whole entry, looked up): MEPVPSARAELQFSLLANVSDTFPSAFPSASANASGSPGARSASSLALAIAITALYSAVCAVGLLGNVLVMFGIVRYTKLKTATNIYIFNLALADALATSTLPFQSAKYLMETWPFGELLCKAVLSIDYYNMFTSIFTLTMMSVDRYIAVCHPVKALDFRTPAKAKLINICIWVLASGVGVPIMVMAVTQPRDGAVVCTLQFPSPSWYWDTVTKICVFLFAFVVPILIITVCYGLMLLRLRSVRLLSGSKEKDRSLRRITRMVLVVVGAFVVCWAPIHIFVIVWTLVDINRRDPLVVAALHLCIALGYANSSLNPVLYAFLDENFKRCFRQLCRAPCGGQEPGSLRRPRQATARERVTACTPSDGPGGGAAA
Summary of the method: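 Rat brain membranes, [3H]DSLET at 0.78 nM, 2 h at 25 °C, with a peptidase inhibitor cocktail in buffer. Poorly soluble peptides dissolved in DMSO, diluted in buffer, filtered, and concentration set by optical density. IC50 from log dose-displacement curves. Ki by Cheng-Prusoff with Kd 2.6 nM. Mean of three to six determinations ± SEM.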

[4] = species: Cavia porcellus; experiment: (§2) Antagonist activity was determined against the selective delta -agonist TAPP in the GPI (guinea pig ileum) assay; format: functional, organism-based
Summary of the method: (§3)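 Guinea pig ileum, electrically evoked contractions. µ-Agonist TAPP IC50 measured with and without antagonist at a fixed 500 nM. Ke = a/(DR − 1) from the IC50 ratio. Mean of three to six determinations ± SEM.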

[5] = species: Mus musculus; experiment: Antagonist activity was determined against the selective delta -agonist DPDPE by inhibition of electrically evoked contractions of the mouse vas deferens; format: functional; summary of the method: as §1
[6] = species: Cavia porcellus; experiment: as §2; format: functional; summary of the method: as §3

## C[C@@H](O)[C@@H]1NC(=O)[C@H](Cc2ccc(O)cc2)NC(=O)[C@@H](Cc2c[nH]c3ccccc23)NC(=O)[C@H](Cc2cccc3ccccc23)NC(=O)[C@@H]2CCCN2C(=O)[C@H](Cc2ccccc2)NC1=O
[1]
  Ke: 128 nM
[2]
  Ki: > 10000 nM
[3]
  Ki: 152 nM

## C[C@@H](O)[C@@H]1NC(=O)[C@H](Cc2ccc(O)cc2)NC(=O)[C@@H](Cc2c[nH]c3ccccc23)NC(=O)[C@H](Cc2ccc3ccccc3c2)NC(=O)[C@@H]2CCCN2C(=O)[C@H](Cc2ccccc2)NC1=O
[1]
  Ke: 2460 nM
[2]
  Ki: > 10000 nM
[3]
  Ki: 1070 nM

## Cc1cc(O)cc(C)c1C[C@H](N)C(=O)N[C@@H]1CCCNC(=O)CNC(=O)[C@H]2CCCN2C(=O)[C@H](Cc2ccc3ccccc3c2)NC1=O (H-[Dmt][dOrn][2Nal][dP]G; lactam 2-C)
[1]
  Ke: 2.13 nM
[4]
  IC50: 7.88 nM
[2]
  Ki: 0.476 nM
[3]
  Ki: 0.467 nM

## C[C@@H](O)[C@@H]1NC(=O)[C@H](Cc2ccc(O)cc2)NC(=O)[C@@H](Cc2c[nH]c3ccccc23)NC(=O)[C@H](Cc2ccccc2)NC(=O)[C@@H]2CCCN2C(=O)[C@H](Cc2ccccc2)NC1=O (cyclo(FPF[dW]YT))
[5]
  Ke: 238 nM
[2]
  Ki: > 10000 nM
[3]
  Ki: 759 nM

## Cc1cc(O)cc(C)c1CCC(=O)N[C@@H]1CCCNC(=O)CNC(=O)[C@H]2CCCN2C(=O)[C@H](Cc2ccc3ccccc3c2)NC1=O
[1]
  Ke: 121 nM
[6]
  Ke: 237 nM
[2]
  Ki: 450 nM
[3]
  Ki: 109 nM

## C[C@@H](O)[C@@H]1NC(=O)[C@H](CC2CCCCC2)NC(=O)[C@@H](Cc2c[nH]c3ccccc23)NC(=O)[C@H](Cc2ccccc2)NC(=O)[C@@H]2CCCN2C(=O)[C@H](Cc2ccccc2)NC1=O
[1]
  Ke: 202 nM
[2]
  Ki: > 10000 nM
[3]
  Ki: 486 nM

## Cc1cc(O)cc(C)c1C[C@H](NC=O)C(=O)N[C@@H]1CCCNC(=O)CNC(=O)[C@H]2CCCN2C(=O)[C@H](Cc2ccc3ccccc3c2)NC1=O
[1]
  Ke: 16.3 nM
[6]
  Ke: 216 nM
[2]
  Ki: 218 nM
[3]
  Ki: 32.8 nM
